What is called EC50 is the concentration needed to bring the measured effect to its halfway point. As usually defined, the CC50 is the concentration giving 50% cytotoxicity.

Experimental findings from article PMC7080202 (Medicinal Chemistry Research, 2013) are described below.

For data set [1], the system named is Vaccinia virus. As to the kind of experiment: microbe, parasite or virus in culture. The format is cell-based. The following applies: read-out: EC50 Vaccinia virus.
Data set [2] deals with Para-influenza-3 virus. The data set is described as follows: organism not typed. It counts as cell-based, parainfluenza-3 virus. The note with it: read-out: Antiviral activity EC50 Para-influenza-3 virus.
In data set [3] the test system is Feline corona virus. As to the kind of experiment: Antiviral CPE assay, feline corona virus in CRFK cells. It counts as cell-based, feline coronavirus (FIPV). The note with it: read-out: EC50 Feline corona virus; CRFK cell culture.
Data set [4] deals with Vesicular stomatitis virus. As to the kind of experiment: microbe, parasite or virus in culture. The following applies: read-out: EC50 Vesicular stomatitis virus. It counts as cell-based.
In data set [5] the test system is Crandell-Rees feline kidney cells. As to the kind of experiment: Cytotoxicity. The format is cell-based.
Data set [6] relates to Vero cell cultures. The data set is described as follows: Cytotoxicity. The format is cell-based. In short, it runs like this:
(§1)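 Cell cultures incubated with varying concentrations of test compound, then examined by microscopy. MCC is the lowest concentration that causes a microscopically detectable alteration of normal cell morphology. HEL, Vero and HeLa lines were monitored regularly for mycoplasma and found free of it.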

The subject of data set [7] is Cytomegalovirus AD-169 strain. The format is cell-based, human cytomegalovirus. The note with it: both strains of HCMV (AD-169 and Davis).
The subject of data set [8] is Sindbis virus. As to the kind of experiment: microbe, parasite or virus in culture. The format is cell-based. The following applies: read-out: Antiviral activity EC50 Sindbis virus; Vero cell cultures.
In data set [9] the test system is Punta Toro virus. The data set is described as follows: microbe, parasite or virus in culture. It counts as cell-based. The following applies: read-out: Antiviral activity EC50 Punta Toro virus; Vero cell cultures.
The subject of data set [10] is MDCK cells. The note with it: for Cytotoxicity Minimum cytotoxic concentration: microscopically detectable alteration of normal cell morphology; for CC50: read-out: Cytotoxicity CC50, MTS assay. (Formazan colour is commonly taken as a measure of viable cells.)
Data set [11] concerns Feline herpes virus. As to the kind of experiment: Antiviral CPE assay, feline herpes virus in CRFK cells. It counts as cell-based. The note with it: read-out: EC50 Feline herpes virus; CRFK cell culture.
The subject of data set [12] is Herpes simplex virus-1TK-KOS ACV^r. As to the kind of experiment: microbe, parasite or virus in culture. The format is cell-based, herpes simplex virus type 1. The following applies: read-out: EC50 Herpes simplex virus-1TK-KOS ACV^r; HEL cell culture.
Data set [13] relates to Coxsackie virus B4. As to the kind of experiment: microbe, parasite or virus in culture. The format is cell-based. The note with it: read-out: Antiviral activity EC50 Coxsackie virus B4; Vero cell cultures.
Data set [14] relates to Coxsackie virus B4. As to the kind of experiment: microbe, parasite or virus in culture. The format is cell-based. The note with it: read-out: Antiviral activity EC50 Coxsackie virus B4; HeLa cell cultures.
Data set [15] concerns Herpes simplex virus-1 (KOS). The data set is described as follows: microbe, parasite or virus in culture. The format is cell-based, herpes simplex virus type 1. The note with it: read-out: EC50 Herpes simplex virus-1 (KOS); HEL cell culture.
In data set [16] the test system is Influenza B. As to the kind of experiment: Anti-influenza virus activity, influenza B in MDCK cells. The format is cell-based, influenza B virus B/Hong Kong/5/72. The note with it: read-out: Antiviral EC50 Influenza B MTS; MDCK cells; MTS.
For data set [17], the system named is Human embryonic lung cell cultures. As to the kind of experiment: Cytotoxicity. It counts as cell-based. In short, it runs like this:
as §1

For data set [18], the system named is HeLa cell cultures. As to the kind of experiment: Cytotoxicity. It counts as cell-based. In short, it runs like this: as §1
Data set [19] relates to Vesicular stomatitis virus. It counts as cell-based. The following applies: read-out: Antiviral activity EC50 Vesicular stomatitis virus.
Data set [20] relates to Herpes simplex virus-2 (G). The data set is described as follows: microbe, parasite or virus in culture. The format is cell-based, herpes simplex virus type 2. The following applies: read-out: EC50 Herpes simplex virus-2 (G); HEL cell culture.
The test system of data set [21] is Influenza A H3N2 subtype. The data set is described as follows: Anti-influenza virus activity, influenza A H3N2 in MDCK cells. The format is cell-based, influenza A virus A/Hong Kong/7/87 (H3N2). The following applies: read-out: Antiviral EC50 Influenza A H3N2 subtype MTS.
Data set [22] has as its system Reovirus-1. As to the kind of experiment: organism not typed. The format is cell-based. The following applies: read-out: Antiviral activity EC50 Reovirus-1; Vero cell cultures.
The test system of data set [23] is Influenza A H1N1 subtype. The data set is described as follows: Anti-influenza virus activity, influenza A H1N1 in MDCK cells. It counts as cell-based, influenza A virus A/Puerto Rico/8/34 (H1N1). The following applies: read-out: Antiviral EC50 Influenza A H1N1 subtype MTS; MDCK cells; MTS.

Where two headings read alike, the source gives them in different places. Bounds are passed on as bounds.

For “3-[(1H-indol-3-ylmethylidene)amino]-1-{[(3Z)-2-oxo-2,3-dihydro-1H-indol-3-ylidene]amino}thiourea [4a]”, the EC50 in data set [1], in [2], in data set [3], in data set [4], in data set [8] and in data set [9] was over 20 µM in each case. Moreover, the EC50 in data set [11] is over 20 µM; in data set [12] it was over 20 µM; in data set [13], over 20 µM; in data set [14], over 20 µM; in [15] it was over 20 µM; in [16] it was over 4 µM. Besides, the EC50 is over 20 µM in [19]; over 20 µM in data set [20]; over 4 µM in [21]; over 20 µM in data set [22]; over 4 µM in [23]. Moreover, the Minimum cytotoxic concentration was 86 µM in data set [5], 100 µM in data set [6], 60 µM in [17] and at least 20 µM in data set [18]. Besides, the “antiviral activity against HCMV (in words)” value in data set [7] is “moderate activity”. Besides, in data set [10], the “Cytotoxicity Minimum cytotoxic concentration” value came to 20. In [10], the 50% cytotoxic concentration (CC50) amounted to 51 µM.
As to “1-{[(4-Chlorophenyl)methylidene]amino}-3-{[(3Z)-2-oxo-2,3-dihydro-1H-indol-3-ylidene]amino}thiourea [4e]”, the EC50 in [1], in data set [2], in [3], in data set [4], in data set [8] and in [9] was over 100 µM throughout. Also, the EC50 in data set [11], in [12], in data set [13], in data set [14], in data set [15] and in data set [16] was over 100 µM in each case. Further, the EC50 in data set [19], in data set [20], in [21], in data set [22] and in [23] was over 100 µM in each case. The Minimum cytotoxic concentration in [5] is over 100 µM; in data set [6], over 100 µM; in [17], 100 µM; in [18] it was over 100 µM. The “Cytotoxicity Minimum cytotoxic concentration” value in [10] is over 100. Also, the cytotoxic concentration (CC50) in [10] is over 100 µM.
